{"data": "Results collected from several papers", "target": "TGF-beta receptor type-2 (TGFBR2, Homo sapiens, UniProt P37173)", "note": "Protocols differ between the studies behind these lines."}
{"Structure (SMILES)": "Cc1ccc(C(=O)Nc2ccc(CN3CCN(C)CC3)c(C(F)(F)F)c2)cc1C#Cc1cnc2cccnn12", "test": "cell-free assay", "conditions": "23.5 nM", "endpoint": "remaining signal", "result": "76%"}
{"Structure (SMILES)": "C[C@@H](c1cccc(C#N)c1)n1cc(Cl)cc(C(N)=O)c1=N", "test": "cell-free assay, competition with immobilised ligand", "conditions": "1 µM", "endpoint": "remaining binding", "result": "100%"}
{"Structure (SMILES)": "c1ccc(-c2[nH]ncc2-c2ccnc3ccccc23)nc1", "test": "cell-free assay", "conditions": "0.5 µM", "endpoint": "remaining signal", "result": "109%"}
{"Structure (SMILES)": "O=C(Nc1cccnn1)N1CC(C/C=C/c2cncc(Oc3ccc(C(F)(F)F)cn3)n2)C1", "test": "cell-free assay, competition with immobilised ligand", "conditions": "1 µM", "endpoint": "remaining binding", "result": "100%"}
{"Structure (SMILES)": "N#CCCc1ccc2c(c1)-c1[nH]c3ccc([N+](=O)[O-])cc3c1CC(=O)N2", "test": "cell-free assay", "conditions": "0.5 µM", "endpoint": "remaining signal", "result": "10.1%"}
{"Structure (SMILES)": "NS(=O)(=O)c1cc(NC(=O)Cc2ccccc2)ccc1Oc1cccc(Cl)c1", "test": "cell-free assay, competition with immobilised ligand", "conditions": "1 µM", "endpoint": "remaining binding", "result": "87%"}
{"Structure (SMILES)": "O=C1Nc2ccc(Cl)cc2C1=Cc1cc(Cl)c(O)c(Cl)c1", "test": "cell-free assay", "conditions": "0.5 µM", "endpoint": "remaining signal", "result": "94.9%"}
{"Structure (SMILES)": "CN1CC(Oc2cnc(C#N)cc2-c2ccn3nc(NC(=O)C4CC4)cc3c2)C1", "test": "enzyme activity, inhibitor", "conditions": "1 µM", "endpoint": "inhibition", "result": "11%"}
{"Structure (SMILES)": "Cc1ccc(Nc2nccc(N(C)c3ccc4c(C)n(C)nc4c3)n2)cc1S(N)(=O)=O", "test": "cell-free assay", "conditions": "0.5 µM", "endpoint": "remaining signal", "result": "100%"}
{"Structure (SMILES)": "O=C(Nc1cnn(-c2csc(C(=O)NC3COC3)c2)c1)Nc1ccccc1Cl", "test": "enzyme activity, inhibitor", "conditions": "5 µM", "endpoint": "remaining activity", "result": "113%"}
{"Structure (SMILES)": "Nc1ncnc2occ(-c3ccc(NC(=O)Nc4cc(C(F)(F)F)ccc4F)cc3)c12", "test": "cell-free assay", "conditions": "20 µM", "endpoint": "remaining signal", "result": "99%"}
{"Structure (SMILES)": "CC(C)(C)c1nc(-c2cccc(NS(=O)(=O)c3c(F)cccc3F)c2F)c(-c2ccnc(N)n2)s1", "test": "enzyme activity, inhibitor, radiometric", "conditions": "1 µM", "endpoint": "remaining activity", "result": "42%"}
